# Data: ChEMBL document CHEMBL1240506, “Identification and development of novel inhibitors of Toxoplasma gondii enoyl reductase” (J Med Chem, 2010)
# Tests used:
# Toxoplasma gondii = assay: Antiparasitic activity against Toxoplasma gondii infected in HFF after 24 hrs by [3H]uracil incorporation assay; type: functional
# Outline: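 Human foreskin fibroblasts were infected with T. gondii tachyzoites and given 1 h to invade before inhibitors were added. Cultures ran 3 days, then 3H-uracil was added for a further day. Parasite growth was read as uracil incorporation by liquid scintillation counting. MIC50 and MIC90 are the concentrations giving 50% and 90% growth inhibition. There were 6 replicate samples per group.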
# HFF [1] = assay: Toxicity to HFF; type: cell-based; conditions: human
# Outline: (§1)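 Host-cell toxicity was tested on non-confluent fibroblast monolayers by 3H-thymidine incorporation, alongside visual inspection of monolayer integrity. Testing ran simultaneously with the parasite inhibition assay, and the highest concentration tested was scored.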
# HFF [2] = assay: Toxicity to HFF at highest concentration; type: cell-based; conditions: human; outline: as §1
# [3] = biological target: T1, Enoyl-acyl carrier reductase (Toxoplasma gondii, UniProt Q6UCJ9); assay: Inhibition of Toxoplasma gondii enoyl reductase
# T1 sequence (Q6UCJ9 whole entry): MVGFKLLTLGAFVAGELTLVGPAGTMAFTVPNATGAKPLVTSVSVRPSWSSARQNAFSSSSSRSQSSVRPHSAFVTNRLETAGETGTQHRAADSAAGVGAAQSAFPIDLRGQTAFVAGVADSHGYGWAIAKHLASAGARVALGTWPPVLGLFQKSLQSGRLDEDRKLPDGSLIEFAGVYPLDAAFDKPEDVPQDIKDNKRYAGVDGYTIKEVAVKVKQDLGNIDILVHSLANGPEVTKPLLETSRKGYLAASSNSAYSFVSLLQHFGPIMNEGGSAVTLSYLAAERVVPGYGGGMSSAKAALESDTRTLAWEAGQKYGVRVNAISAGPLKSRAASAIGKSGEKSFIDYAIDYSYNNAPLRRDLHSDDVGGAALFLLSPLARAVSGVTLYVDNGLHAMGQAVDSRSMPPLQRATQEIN
# Outline: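 Recombinant TgENR (20 nM) was assayed in 100 mM Na/K phosphate pH 7.5, 150 mM NaCl and 100 μM NADH. Compounds were added in DMSO (2% final), and reactions were started at 25°C with 100 μM crotonyl-CoA. NADH consumption was followed at 340 nm.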
Compound,MIC50 (Toxoplasma gondii) [µM],MIC90 (Toxoplasma gondii) [µM],Activity (HFF [1]) [µM],Activity (HFF [2]),IC50 [3] [nM]
CN(Cc1cc2ccccc2n1C)C(=O)/C=C/c1ccc(N)nc1,> 6,> 6,> 6,Non-toxic,–
CCOC(=O)C(C)OC(=O)c1cc(Oc2ccc(C(F)(F)F)cc2Cl)ccc1[N+](=O)[O-] (configuration not stated) [LACTOFEN],16,23,–,Non-toxic,–
CCCc1cc(O)c(Oc2ccc(-c3nn[nH]n3)cc2)c(O)c1,> 24,> 24,–,Non-toxic,–
O=c1cc(OCCCn2c3ccccc3c3ccccc32)ccn1Cc1ccccc1Cl,2,14,–,Non-toxic,> 2000
Nc1cc(Cl)ccc1Oc1ccccc1,6,> 6,–,Non-toxic,> 20000
Nc1ccccc1CNC(=O)COc1ccc([N+](=O)[O-])cc1,> 24,> 24,–,–,–
C/C=C/C=C/C(=O)Nc1ccc(Oc2ccc(Cl)cc2O)cc1,6,> 6,6,–,> 2000
O=C(O)c1ccc(Cn2ccc(OCc3ccccc3)cc2=O)c(Cl)c1,> 24,> 24,–,–,–
O=[N+]([O-])c1ccc(Oc2ccc(Cl)cc2O)cc1,17,23,–,Non-toxic,45
N#Cc1ccc(Cn2ccc(OCc3ccccc3)cc2=O)c(Cl)c1,18,23,–,Non-toxic,> 20000
O=c1cc(OCc2ccccc2)ccn1Cc1ccccc1Cl,7,15,–,Non-toxic,> 20000
O=C(c1ccc([N+](=O)[O-])cc1)n1c(=O)[nH]c2ccccc21,> 24,> 24,–,–,–
CCCc1ccc(Oc2cccc(CCO)c2)c(O)c1,> 6,> 6,> 6,Non-toxic,–
CC(C)(C)C(=O)Oc1cc(Cl)ccc1Oc1ccc(Cl)cc1Cl,4,6,> 6,Non-toxic,3000
CC(C)(C)C(=O)Nc1cc(Cl)ccc1Oc1ccccc1,> 6,> 6,> 6,Non-toxic,–
NC(=O)c1ccc(Cn2ccc(OCc3ccccc3)cc2=O)c(Cl)c1,> 24,> 24,–,–,–
CC(=O)Nc1ccc(Oc2ccc(Cl)cc2O)cn1,> 24,> 24,–,–,–
CCCc1cc(O)c(Oc2ccc(C#N)cc2)c(O)c1,> 6,> 6,3,Non-toxic,–
CCCc1cc(O)c(Oc2ccc(C#N)cc2Cl)c(O)c1,15,22,–,Non-toxic,< 20
Oc1cc(Cl)ccc1Oc1ccccc1,5,> 6,> 6,Non-toxic,–
O=[N+]([O-])c1ccccc1Oc1ccc(Cl)cc1O,14,23,–,Non-toxic,290
Oc1cc(Cl)ccc1Oc1cccnc1,> 6,> 6,> 6,Non-toxic,2800
CCCc1ccc(Oc2ccc(N)cc2)c(O)c1,6,> 6,3,Non-toxic,< 20
O=c1[nH]c2ccccc2n1Cc1ccc([N+](=O)[O-])cc1,20,> 24,–,–,–
CCCc1cc(O)c(Oc2ccc(C#N)cc2Cl)c(OC)c1,> 6,> 6,> 6,Non-toxic,–
Nc1ccc(/C=C/C(=O)NCc2ccccc2N)cn1,> 6,> 6,> 6,Non-toxic,–
Oc1ccc(Oc2ccc(O)cc2O)cc1,> 6,> 6,6,Non-toxic,–
